Experimental data reported in ChEMBL document CHEMBL4689842, “EUbOPEN Chemogenomics Library wave 1” (2021).

Test system: Fibroblast
Test: Multiplex assay against human fibroblast
Type: toxicity, cell-based
Summary of the method: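 Four dyes were applied at seeding to live cells: Hoechst33342, BioTracker Green Microtubule Cytoskeleton Dye, MitoTracker Red and Annexin V Alexa Fluor 680. Imaging after compound addition used a CQ1 microscope at 37°C and 5% CO2. CellPathfinder machine-learning gating then sorted cells into Hoechst high-intensity objects or normal cells, normal cells into healthy, pyknosed or fragmented nuclei, and pyknosed cells into mitotic or apoptotic, with tubulin, mitochondrial-mass and membrane-permeability phenotypes given as per cents of healthy-nucleus cells.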

[1] = 12 h, 1 µM, compound concentration 1 uM, replicate 1
[2] = 12 h, 1 µM, compound concentration 1 uM, replicate 2
[3] = 12 h, 10 µM, compound concentration 10 uM, replicate 1
[4] = 12 h, 10 µM, compound concentration 10 uM, replicate 2
[5] = 24 h, 1 µM, compound concentration 1 uM, replicate 1
[6] = 24 h, 1 µM, compound concentration 1 uM, replicate 2
[7] = 24 h, 10 µM, compound concentration 10 uM, replicate 1
[8] = 24 h, 10 µM, compound concentration 10 uM, replicate 2
[9] = 48 h, 1 µM, compound concentration 1 uM, replicate 1
[10] = 48 h, 1 µM, compound concentration 1 uM, replicate 2
[11] = 48 h, 10 µM, compound concentration 10 uM, replicate 1
[12] = 48 h, 10 µM, compound concentration 10 uM, replicate 2

CC(C)c1cc(Nc2nc(N3CCC[C@H](N)C3)ncc2C(N)=O)cc(C(C)C)n1
Population Apoptotic (%) [1]: 57%
Population Fragmented Nuclei (%) [1]: 33%
Population Healthy Nuclei (%) [1]: 36%
Population Hoechst High Intensity Objects (%) [1]: 13%
Population Membrane Permeable-Phenotype (%) [1]: 22%
Population Mitochondria Different-Phenotype (%) [1]: 22%
Population Mitotic Cells (%) [1]: 42%
Population Normal (%) [1]: 86%
Population Pyknosed Nuclei (%) [1]: 30%
Population Tubulin-Different-Phenotype (%) [1]: 82%
Total Cell Count [1]: 127
Population Apoptotic (%) [2]: 44%
Population Fragmented Nuclei (%) [2]: 12%
Population Healthy Nuclei (%) [2]: 75%
Population Hoechst High Intensity Objects (%) [2]: 9%
Population Membrane Permeable-Phenotype (%) [2]: 16%
Population Mitochondria Different-Phenotype (%) [2]: 92%
Population Mitotic Cells (%) [2]: 55%
Population Normal (%) [2]: 90%
Population Pyknosed Nuclei (%) [2]: 12%
Population Tubulin-Different-Phenotype (%) [2]: 96%
Total Cell Count [2]: 82
Population Apoptotic (%) [3]: 59%
Population Fragmented Nuclei (%) [3]: 30%
Population Healthy Nuclei (%) [3]: 37%
Population Hoechst High Intensity Objects (%) [3]: 28%
Population Membrane Permeable-Phenotype (%) [3]: 34%
Population Mitochondria Different-Phenotype (%) [3]: 30%
Population Mitotic Cells (%) [3]: 40%
Population Normal (%) [3]: 71%
Population Pyknosed Nuclei (%) [3]: 31%
Population Tubulin-Different-Phenotype (%) [3]: 76%
Total Cell Count [3]: 96
Population Apoptotic (%) [4]: 65%
Population Fragmented Nuclei (%) [4]: 19%
Population Healthy Nuclei (%) [4]: 31%
Population Hoechst High Intensity Objects (%) [4]: 14%
Population Membrane Permeable-Phenotype (%) [4]: 100%
Population Mitochondria Different-Phenotype (%) [4]: 93%
Population Mitotic Cells (%) [4]: 34%
Population Normal (%) [4]: 85%
Population Pyknosed Nuclei (%) [4]: 48%
Population Tubulin-Different-Phenotype (%) [4]: 100%
Total Cell Count [4]: 55
Population Apoptotic (%) [5]: 48%
Population Fragmented Nuclei (%) [5]: 30%
Population Healthy Nuclei (%) [5]: 32%
Population Hoechst High Intensity Objects (%) [5]: 25%
Population Membrane Permeable-Phenotype (%) [5]: 17%
Population Mitochondria Different-Phenotype (%) [5]: 14%
Population Mitotic Cells (%) [5]: 51%
Population Normal (%) [5]: 74%
Population Pyknosed Nuclei (%) [5]: 36%
Population Tubulin-Different-Phenotype (%) [5]: 77%
Total Cell Count [5]: 143
Population Apoptotic (%) [6]: 26%
Population Fragmented Nuclei (%) [6]: 10%
Population Healthy Nuclei (%) [6]: 68%
Population Hoechst High Intensity Objects (%) [6]: 5%
Population Membrane Permeable-Phenotype (%) [6]: 30%
Population Mitochondria Different-Phenotype (%) [6]: 96%
Population Mitotic Cells (%) [6]: 73%
Population Normal (%) [6]: 94%
Population Pyknosed Nuclei (%) [6]: 20%
Population Tubulin-Different-Phenotype (%) [6]: 94%
Total Cell Count [6]: 77
Population Apoptotic (%) [7]: 63%
Population Fragmented Nuclei (%) [7]: 26%
Population Healthy Nuclei (%) [7]: 42%
Population Hoechst High Intensity Objects (%) [7]: 25%
Population Membrane Permeable-Phenotype (%) [7]: 17%
Population Mitochondria Different-Phenotype (%) [7]: 44%
Population Mitotic Cells (%) [7]: 36%
Population Normal (%) [7]: 75%
Population Pyknosed Nuclei (%) [7]: 31%
Population Tubulin-Different-Phenotype (%) [7]: 82%
Total Cell Count [7]: 92
Population Apoptotic (%) [8]: 84%
Population Fragmented Nuclei (%) [8]: 23%
Population Healthy Nuclei (%) [8]: 23%
Population Hoechst High Intensity Objects (%) [8]: 17%
Population Membrane Permeable-Phenotype (%) [8]: 100%
Population Mitochondria Different-Phenotype (%) [8]: 90%
Population Mitotic Cells (%) [8]: 16%
Population Normal (%) [8]: 82%
Population Pyknosed Nuclei (%) [8]: 53%
Population Tubulin-Different-Phenotype (%) [8]: 100%
Total Cell Count [8]: 57
Population Apoptotic (%) [9]: 70%
Population Fragmented Nuclei (%) [9]: 29%
Population Healthy Nuclei (%) [9]: 40%
Population Hoechst High Intensity Objects (%) [9]: 37%
Population Membrane Permeable-Phenotype (%) [9]: 34%
Population Mitochondria Different-Phenotype (%) [9]: 7%
Population Mitotic Cells (%) [9]: 30%
Population Normal (%) [9]: 62%
Population Pyknosed Nuclei (%) [9]: 29%
Population Tubulin-Different-Phenotype (%) [9]: 68%
Total Cell Count [9]: 162
Population Apoptotic (%) [10]: 42%
Population Fragmented Nuclei (%) [10]: 33%
Population Healthy Nuclei (%) [10]: 56%
Population Hoechst High Intensity Objects (%) [10]: 33%
Population Membrane Permeable-Phenotype (%) [10]: 9%
Population Mitochondria Different-Phenotype (%) [10]: 1%
Population Mitotic Cells (%) [10]: 57%
Population Normal (%) [10]: 66%
Population Pyknosed Nuclei (%) [10]: 10%
Population Tubulin-Different-Phenotype (%) [10]: 58%
Total Cell Count [10]: 204
Population Apoptotic (%) [11]: 95%
Population Fragmented Nuclei (%) [11]: 43%
Population Healthy Nuclei (%) [11]: 24%
Population Hoechst High Intensity Objects (%) [11]: 32%
Population Membrane Permeable-Phenotype (%) [11]: 66%
Population Mitochondria Different-Phenotype (%) [11]: 13%
Population Mitotic Cells (%) [11]: 5%
Population Normal (%) [11]: 67%
Population Pyknosed Nuclei (%) [11]: 32%
Population Tubulin-Different-Phenotype (%) [11]: 66%
Total Cell Count [11]: 92
Population Apoptotic (%) [12]: 80%
Population Fragmented Nuclei (%) [12]: 27%
Population Healthy Nuclei (%) [12]: 38%
Population Hoechst High Intensity Objects (%) [12]: 31%
Population Membrane Permeable-Phenotype (%) [12]: 19%
Population Mitochondria Different-Phenotype (%) [12]: 58%
Population Mitotic Cells (%) [12]: 19%
Population Normal (%) [12]: 68%
Population Pyknosed Nuclei (%) [12]: 33%
Population Tubulin-Different-Phenotype (%) [12]: 55%
Total Cell Count [12]: 135
